Laboratory results taken from ChEMBL document CHEMBL1138563, “Synthesis and in vitro antimicrobial activity of some novel substituted benzimidazole derivatives having potent activity against MRSA” (2009).
In brackets after ≈: the same amount, converted by molar mass.

Tests used:
Assay type in all cases: functional
Staphylococcus aureus [1] = assay: Antimicrobial activity against Staphylococcus aureus ATCC 25923 by tube dilution method
Procedure, shortened: (§1)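 Tube dilution MIC assay. Compounds and standard drugs were dissolved in 50% DMSO–water as stock. The stock was diluted 4-fold with culture medium plus bacterial suspension to give the starting test concentration. That initial tube contained 12.5% DMSO, so no data were taken from it. The MIC was then read across the dilution series.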

Staphylococcus aureus [2] = assay: Antimicrobial activity against methicillin-resistant Staphylococcus aureus ATCC […] by tube dilution method; procedure, shortened: as §1
Staphylococcus aureus [3] = assay: Antimicrobial activity against methicillin-resistant Staphylococcus aureus isolates by tube dilution method; procedure, shortened: as §1
Escherichia coli = assay: Antimicrobial activity against Escherichia coli ATCC 25922 by tube dilution method
Procedure, shortened: (§2)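 Tube dilution MIC determination. Test agents and reference drugs are dissolved as a stock in 50% DMSO–water, then diluted 4-fold with culture medium plus inoculum. The first dilution (12.5% DMSO) is excluded from scoring. The read-out is the minimum inhibitory concentration.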

Bacillus subtilis = assay: Antimicrobial activity against Bacillus subtilis ATCC 6633 by tube dilution method; procedure, shortened: as §2
Candida albicans = assay: Antimicrobial activity against Candida albicans ATCC 10145 by tube dilution method; procedure, shortened: as §2

Row | SMILES | MIC (Staphylococcus aureus [1]) [µg/mL] | MIC (Staphylococcus aureus [2]) [µg/mL] | MIC (Staphylococcus aureus [3]) [µg/mL] | MIC (Escherichia coli) [µg/mL] | MIC (Bacillus subtilis) [µg/mL] | MIC (Candida albicans) [µg/mL]
1 | Clc1ccc(-c2nc3cc(Cl)c(Cl)cc3[nH]2)cc1 | 3.12 (≈ 10.5 µM) | 3.12 (≈ 10.5 µM) | 3.12 (≈ 10.5 µM) | 50 (≈ 168 µM) | 50 (≈ 168 µM) | 12.5 (≈ 42 µM)
2 | CC(C)(C)c1ccc(-c2nc3cc(Cl)c(Cl)cc3[nH]2)cc1 | 3.12 (≈ 9.77 µM) | 3.12 (≈ 9.77 µM) | 3.12 (≈ 9.77 µM) | 50 (≈ 157 µM) | 6.25 (≈ 19.6 µM) | 12.5 (≈ 39.2 µM)
3 | Clc1cc2nc(-c3ccc4ccccc4c3)[nH]c2cc1Cl | 50 (≈ 160 µM) | 50 (≈ 160 µM) | 50 (≈ 160 µM) | 50 (≈ 160 µM) | 25 (≈ 79.8 µM) | 25 (≈ 79.8 µM)
4 | O=[N+]([O-])c1cccc(-c2nc3cc(Cl)ccc3n2C2CCCC2)c1 | 50 (≈ 146 µM) | 50 (≈ 146 µM) | 50 (≈ 146 µM) | 50 (≈ 146 µM) | 25 (≈ 73.1 µM) | 12.5 (≈ 36.6 µM)
5 | CC(C)(C)c1ccc(-c2nc3cc(Cl)c(Cl)cc3n2C2CCCC2)cc1 | 6.25 (≈ 16.1 µM) | 25 (≈ 64.5 µM) | 25 (≈ 64.5 µM) | 50 (≈ 129 µM) | 25 (≈ 64.5 µM) | 25 (≈ 64.5 µM)
6 | Clc1cc2nc(-c3ccc4ccccc4c3)n(C3CCCC3)c2cc1Cl | 50 (≈ 131 µM) | 25 (≈ 65.6 µM) | 25 (≈ 65.6 µM) | 50 (≈ 131 µM) | 12.5 (≈ 32.8 µM) | 12.5 (≈ 32.8 µM)
7 | Clc1ccc2c(c1)nc(-c1ccc3ccccc3c1)n2C1CCCC1 | 25 (≈ 72.1 µM) | 25 (≈ 72.1 µM) | 25 (≈ 72.1 µM) | 50 (≈ 144 µM) | 25 (≈ 72.1 µM) | 6.25 (≈ 18 µM)
8 | CCOc1cc2c(cc1Cl)nc(-c1ccc(F)cc1)n2C1CCCC1 | 6.25 (≈ 17.4 µM) | 6.25 (≈ 17.4 µM) | 6.25 (≈ 17.4 µM) | 50 (≈ 139 µM) | 25 (≈ 69.7 µM) | 50 (≈ 139 µM)
9 | Nc1nc2cc(Cl)ccc2n1C1CCCC1 | 25 (≈ 106 µM) | 50 (≈ 212 µM) | 50 (≈ 212 µM) | 50 (≈ 212 µM) | 25 (≈ 106 µM) | 25 (≈ 106 µM)
10 | Clc1ccc2c(c1)ncn2C1CCCC1 | 50 (≈ 227 µM) | 50 (≈ 227 µM) | 50 (≈ 227 µM) | ≥ 50 | 50 (≈ 227 µM) | 50 (≈ 227 µM)
11 | Clc1cc2nc(Br)n(C3CCCC3)c2cc1Cl | 3.12 (≈ 9.34 µM) | 6.25 (≈ 18.7 µM) | 6.25 (≈ 18.7 µM) | 50 (≈ 150 µM) | 25 (≈ 74.8 µM) | 25 (≈ 74.8 µM)
12 | CC(=O)Oc1ccc(-c2nc3cc(Cl)ccc3n2C2CCCC2)cc1 | 50 (≈ 141 µM) | 50 (≈ 141 µM) | 50 (≈ 141 µM) | 50 (≈ 141 µM) | 50 (≈ 141 µM) | 50 (≈ 141 µM)
13 | Clc1ccc(-c2nc3cc(Cl)c(Cl)cc3n2C2CCCC2)cc1 | 50 (≈ 137 µM) | 50 (≈ 137 µM) | 50 (≈ 137 µM) | 50 (≈ 137 µM) | 25 (≈ 68.4 µM) | 12.5 (≈ 34.2 µM)
14 | CN(C)c1ccc(-c2nc3cc(Cl)ccc3n2C2CCCC2)cc1 | 12.5 (≈ 36.8 µM) | 25 (≈ 73.6 µM) | 25 (≈ 73.6 µM) | 50 (≈ 147 µM) | 25 (≈ 73.6 µM) | 12.5 (≈ 36.8 µM)
15 | CC1(C)S[C@@H]2[C@H](NC(=O)[C@H](N)c3ccccc3)C(=O)N2[C@H]1C(=O)O [AMPICILLIN] | 0.78 (≈ 2.23 µM) | 50 (≈ 143 µM) | 50 (≈ 143 µM) | – | – | –
16 | O=C(O)c1cn(C2CC2)c2cc(N3CCNCC3)c(F)cc2c1=O [CIPROFLOXACIN] | 0.78 (≈ 2.35 µM) | – | 12.5 (≈ 37.7 µM) | – | 0.09 (≈ 0.272 µM) | –
17 | OC(Cn1cncn1)(Cn1cncn1)c1ccc(F)cc1F [FLUCONAZOLE] | – | – | – | – | – | 1.56 (≈ 5.09 µM)
18 | CC1(C)S[C@@H]2[C@H](NC(=O)[C@H](N)c3ccccc3)C(=O)N2[C@H]1C(=O)OCOC(=O)[C@@H]1N2C(=O)C[C@H]2S(=O)(=O)C1(C)C [SULTAMICILLIN] | 0.39 (≈ 0.656 µM) | 25 (≈ 42 µM) | 25 (≈ 42 µM) | – | 0.78 (≈ 1.31 µM) | –
